Results as given in PubChem BioAssay AID1800 (The Scripps Research Institute Molecular Screening Center, 2009).
In all, about 290,000 compounds went through this assay and about 1,600 (0.55%) were called active. For the sample, actives were picked, then their nearest neighbours and some compounds at random. Values without a mark were called inactive.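 Rule for the calls: active = inhibition above the mean of all tested compounds plus 3 SD, set per campaign (cut at about 35% in these data); inactive = the rest.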

Each compound was assayed on Hepatitis C virus NS3 helicase (assay: HCV NS3 DNA unwinding blockers – biochemical, Cy5 molecular beacon fluorescence, primary screen (AID 1800;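 note: 0% = DMSO wells and 100% = thioflavine S control wells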)). Conditions: at 10.9 µM, hits give high values.
In short: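 Control set: DMSO versus 110 µM thioflavine S; Material: NS3 helicase fragment of HCV; Measured by: Cy5 fluorescence at 0 and 60 min, beacon hairpin quenching; Read-out basis: percent inhibition from t60/t0 fluorescence ratio; Times: reaction time 60 min, 25 °C; Repeats: single replicate; Compound dosing: single dose, 10.9 µM nominal final, DMSO 0.8% final.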

Compared with `CC(=O)c1ccc(N2CCN(S(=O)(=O)c3ccc4c(c3)CC(=O)N4C)CC2)cc1`, `CC(C)c1ccc(S(=O)(=O)N2CCN(C(=O)c3ccc(N4CCCC4)c([N+](=O)[O-])c3)CC2)cc1` is lower in inhibition: 26.3% for the first, -8.12% for the second.

Going from `O=S(=O)(NC1CC1)c1ccc(Cl)cc1` to `COc1ccc(S(=O)(=O)NCC(=O)NC2CC2)cc1OC`, the inhibition rises from 4.09% to 22.6%.

First: COc1ccc(NC(=O)CC2C(=O)NC3CCCCC3N2C(=O)c2ccc(F)cc2)cc1 (centres undefined)
Second: Cc1nn(CC(=O)Nc2ccc(F)cc2)c(=O)c2ccccc12
The inhibition of the first is lower: -15.6% for the first, 17.6% for the second.

Compared with `Cc1ccc(-c2n[nH]c(=S)n2/N=C/c2cc3c(cc2[N+](=O)[O-])OCO3)cc1`, `CC(=O)N/N=C/c1cc2c(cc1[N+](=O)[O-])OCO2` is lower in inhibition: 8.58% for the first, 3.66% for the second.

Going from `CC(=O)Nc1ccc(NC(=O)CCCNC(=O)c2ccc(Cl)cc2)cc1` to `CN(CC1CCCO1)S(=O)(=O)c1ccc(C(=O)Nc2ccc([N+](=O)[O-])cc2)cc1` (centres undefined), the inhibition rises from -9.29% to -4.51%.

First: CCCN1CCn2c3c(c4cc(Br)ccc42)CCCC31 (centres undefined)
Second: COCCN1CCn2c(nc3cc(NS(C)(=O)=O)ccc32)C1
The inhibition of the first is lower: -17.6% for the first, -2.65% for the second.

Compared with `Cc1ccc(-c2nn(-c3ccccc3)cc2/C=N/NC(=O)c2ccc3c(c2)OCO3)cc1`, `Cc1nnc(SCC(=O)N/N=C/c2cn(-c3ccccc3)nc2-c2ccc(F)cc2)n1-c1ccccc1` is lower in inhibition: 3.37% for the first, -0.42% for the second.

Compared with `CC(=O)N1CCC(C(=O)Nc2nc(-c3ccccc3)ns2)CC1`, `COC(=O)c1ccccc1NC(=O)C1CCN(C(=O)N2CCOc3ccccc32)CC1` is lower in inhibition: 1.62% for the first, -12.1% for the second.

Going from `O=C(c1cccc(C(=O)N2CCN(c3ccc(F)cc3)CC2)c1)N1CCN(c2ccc(F)cc2)CC1` to `O=C(c1cnc(Cl)c(Cl)c1)N1CCN(S(=O)(=O)c2ccc(F)cc2)CC1`, the inhibition rises from -2.81% to 5.16%.

First: O=C(O)c1cc(S(=O)(=O)NC2CCCc3ccccc32)ccc1O (centres undefined)
Second: CCOc1ccc(S(=O)(=O)N2CCC(C(=O)NCc3ccccn3)CC2)cc1Cl
The inhibition of the first is higher: 7.44% for the first, 4.14% for the second.

Compared with `CNS(=O)(=O)c1cccc(C(=O)NCC2CCCCC2)c1`, `Cc1ccc(S(=O)(=O)N2CCN(C)CC2)cc1C(=O)NC1CCCCC1` is higher in inhibition: -9.16% for the first, 0.44% for the second.

Going from `CC1(C)NC(=O)N(CC(=O)Nc2cc(C(F)(F)F)cc(C(F)(F)F)c2)C1=O` to `COC(=O)c1cnn2c(C(F)(F)F)cc(-c3ccco3)nc12`, the inhibition rises from -6.82% to 18.2%.

Going from `CCn1cc(C(=O)OCC(=O)Nc2cccc(C)c2)c(=O)c2ccc(C)nc21` to `COc1ccc(CNC(=O)c2nnn(CC(=O)Nc3cc(C)cc(C)c3)c2N)cc1`, the inhibition falls from 4.57% to -13.3%.

Going from `COc1ccc(C(=O)NC2CCN(C(=S)NCCc3ccccc3)CC2)cc1` to `O=C1CCN(C(=S)NCCc2ccccc2)CC1`, the inhibition falls from 0.36% to -6.74%.

Going from `COc1ccc(CCn2c(=N)c(C(=O)NCC3CCCO3)cc3c(=O)n4cccc(C)c4nc32)cc1OC` (centres undefined) to `COc1ccc(/C=C2\SC(=S)N(CCC(=O)Nc3ccccn3)C2=O)cc1OC`, the inhibition falls from 0.37% to -1.07%.

Compared with `COc1cc(NS(=O)(=O)c2ccc(NC(=S)NC(=O)c3ccccc3)cc2)nc(OC)n1`, `COC(=O)C1=C(O)/C(=C/c2ccc(OCC(=O)Nc3ccccc3)cc2)N=C1C` is lower in inhibition: 11% for the first, -4.57% for the second.

First: COc1nnc(-c2ccc(C)c(S(=O)(=O)N(C)C)c2)c2ccccc12
Second: COc1ccc2oc(C(=O)NCC(Cc3ccccc3)N(C)C)c(C)c2c1 (centres undefined)
The inhibition of the first is higher: -1.73% for the first, -39.7% for the second.

Going from `Fc1cccc(Cl)c1CSc1ccc(-c2ccco2)nn1` to `Brc1ccc(CSc2ccc(-c3ccco3)nn2)cc1`, the inhibition falls from 5.94% to 3.25%.

First: O=c1[nH]c(SCc2ccccc2)nnc1-c1ccccc1
Second: CCC(C)NC(=O)C1c2ccccc2C(=O)N1Cc1ccccc1 (centres undefined)
The inhibition of the first is higher: 35.9% for the first, -11.1% for the second.

Compared with `COC(OC)c1ccnc(SCc2ccccc2Cl)n1`, `CCSc1nsc(NC(=O)Nc2ccccc2OC)n1` is higher in inhibition: -11.3% for the first, -3.36% for the second.

Compared with `COc1ccc(/C=N/OCc2ccccc2C#N)c(OC)c1`, `COc1ccc(C)cc1NC(=O)NCCCCc1ccccc1` is higher in inhibition: -11.6% for the first, 2.02% for the second.

Going from `CS(=O)(=O)N1CCN(CC(=O)NC2CCCC2)CC1` to `COc1ccc(/C=C2\SC(=S)N(CCCC(=O)NC3CCCC3)C2=O)cc1OC`, the inhibition rises from 2.51% to 19%.

First: Cc1ccc(NC(=O)[C@H](Cc2ccccc2)NC(=O)C2CCNCC2)cc1
Second: O=C(C[C@H]1C(=O)N(c2ccc(F)c(F)c2)C[C@@H]1Cc1ccccc1)Nc1ccccc1
The inhibition of the first is lower: -12.4% for the first, -4.71% for the second.

Compared with `CCOC(=O)C1=C(O)/C(=C/c2ccc(OCC(=O)Nc3ccc(C)cc3)cc2)N=C1C`, `CS(=O)(=O)C1=NN2C(=N)/C(=C\c3ccc(OCCOc4ccccc4)cc3)C(=O)N=C2S1` is lower in inhibition: 8.39% for the first, 7.31% for the second.

Going from `O=C(CCCN1CCc2[nH]c3ccc(F)cc3c2C1)c1ccc(F)cc1` to `O=C(Oc1ccc(C(=S)N2CCOCC2)cc1)c1ccc(F)cc1`, the inhibition rises from -45% to -0.77%.

First: COCCCNS(=O)(=O)c1cccc(S(=O)(=O)c2cccc(S(=O)(=O)NCCCOC)c2)c1
Second: COc1cccc(CNC(=O)c2nnn(CC(=O)Nc3cc(C)ccc3C)c2N)c1
The inhibition of the first is lower: 3.55% for the first, 8.19% for the second.

First: O=C(C1=C(O)C(=O)N(Cc2ccccc2)C1c1cccnc1)c1ccco1 (centres undefined)
Second: O=C(C1=C(O)C(=O)N(Cc2ccccc2)C1c1ccco1)c1ccco1 (centres undefined)
The inhibition of the first is lower: -5.86% for the first, 17.3% for the second.

First: CCC(NC(=O)c1ccccc1NC(=O)c1ccccc1)C(=O)NNC(=O)CSc1nc2ccccc2o1 (centres undefined)
Second: CN(C(=O)COC(=O)c1cc(-c2ccco2)nc2ccccc12)C1CCS(=O)(=O)C1 (centres undefined)
The inhibition of the first is lower: -3.35% for the first, 20.9% for the second.

Going from `CN1C(=O)/C(=C\c2ccc(-c3ccccc3)o2)SC1=S` to `CN1CCN(/N=C/c2ccc(-c3ccc([N+](=O)[O-])cc3)o2)CC1`, the inhibition falls from 23.6% to -1.77%.

First: CCOc1ccc(CN2CCNC(=O)C2CC(=O)NCCCC2CCCC2)cc1 (centres undefined)
Second: CCN(CC)C(=O)COc1coc(CN2CCN(Cc3ccccc3)CC2)cc1=O
The inhibition of the first is lower: -18.7% for the first, -0.99% for the second.

Compared with `O=C(NC1CCCC1)c1cc(-c2ccccc2)on1`, `COc1ccc(C2=NN(C(C)=O)C(c3ccccc3)C2)cc1` (centres undefined) is higher in inhibition: -12.1% for the first, -3.52% for the second.

Compared with `O=C(NCCc1ccccn1)c1nc(Cn2cc([N+](=O)[O-])cn2)no1`, `O=C(O)CCCC(=O)N1N=C(c2ccco2)CC1c1ccco1` (centres undefined) is lower in inhibition: 2.16% for the first, 1.26% for the second.

First: Cc1cc2nc3c(=O)n(Cc4ccccc4)c(=O)[nH]c3nc2cc1N
Second: CCc1cccc(C)c1N1C(=O)CN(Cc2ccccc2)C1=S
The inhibition of the first is higher: -1.52% for the first, -10.7% for the second.

First: Cc1cc(/C=C2/C(=N)N3C(=NC2=O)SN=C3S(C)(=O)=O)c(C)n1-c1ccccc1
Second: C=CCSc1nsc(NC(=O)Nc2cccc(C(C)=O)c2)n1
The inhibition of the first is higher: 20% for the first, -3.05% for the second.

Compared with `CCOc1ccc(N(C)S(=O)(=O)c2cnc[nH]2)cc1`, `O=C(Oc1ccc(F)cc1)N1CCOCC1` is lower in inhibition: 4.43% for the first, 4.09% for the second.

With `Cc1ccc(S(=O)(=O)N/N=C\c2cc3c(cc2[N+](=O)[O-])OCO3)cc1` the inhibition was 54.2% (active).
For `O=C(N/N=C/c1ccc([N+](=O)[O-])o1)c1cn(-c2ccccc2)nc1-c1ccc(F)cc1`, the inhibition was 37% (active).
With `O=C(c1cccc(-n2cccc2)c1)N1CCN(S(=O)(=O)c2ccc(F)cc2)CC1` the inhibition was 77% (active).
With `CNS(=O)(=O)c1cccc(C(=O)NC2CCCc3ccccc32)c1` (centres undefined) the inhibition was 37% (active).
In the case of `S=C(NCCc1ccccc1)N1CCCCC1`, the inhibition is reported as 40.9% (active).
With `Clc1ccccc1CSc1nnc(-c2ccco2)c(-c2ccco2)n1` the inhibition was 53.8% (active).
In the case of `c1ccc(CSc2nnc(-c3ccco3)c(-c3ccco3)n2)cc1`, the inhibition is reported as 38.3% (active).
With `CCOC(=O)C1=C(O)/C(=C/c2cc(C)n(-c3ccccc3)c2C)N=C1C` the inhibition was 46.3% (active).
`CC(C)c1ccc(C2C(C(=O)c3ccco3)=C(O)C(=O)N2CC2CCCO2)cc1` (centres undefined) was tested, and the inhibition was 55.9% (active).
In the case of `O=C(OCC1O[C@@H](OC(=O)c2cc(O)c(O)c(O)c2)[C@@H](OC(=O)c2cc(O)c(O)c(O)c2)[C@@H](OC(=O)c2cc(O)c(O)c(O)c2)[C@@H]1OC(=O)c1cc(O)c(O)c(O)c1)c1cc(O)c(O)c(O)c1` (some centres undefined), the inhibition is reported as 63.6% (active).
With `NS(=O)(=O)c1ccc(-c2ccc(/C=C3\SC(=O)NC3=O)o2)cc1` the inhibition was 60.5% (active).
`COc1ccc(/C=C2\SC(=S)N(CCC(=O)Nc3cccc(C(=O)O)c3)C2=O)cc1OC` was tested, and the inhibition was 61% (active).
`Cc1nn2c(c1-c1ccccc1)N=C(c1ccco1)CC2c1ccccc1` (centres undefined) was tested, and the inhibition was 39.1% (active).
In the case of `Nc1ccc2nc3c(=O)[nH]c(=S)[nH]c3nc2c1`, the inhibition is reported as 80.4% (active).
With `COc1cccc(CNC(=O)c2nnn(CC(=O)Nc3cc(Cl)ccc3C)c2N)c1` the inhibition was 38.7% (active).
`CS(=O)(=O)c1ccc2c(c1)SC1=NC(=O)/C(=C/c3ccco3)C(=N)N12` was tested, and the inhibition was 39.8% (active).
With `CCSc1nsc(NC(=O)Nc2cccc(C(C)=O)c2)n1` the inhibition was 38.8% (active).
For `Cc1cc(C)c2nc(-c3ccco3)cc(C(=O)O)c2c1`, the inhibition was 37.2% (active).
`N#C/C=C(/c1ccc(F)cc1)N1CCOCC1` was tested, and the inhibition was 40.5% (active).
